ChEMBL document CHEMBL4321838, “Drug Design Targeting T-Cell Factor-Driven Epithelial-Mesenchymal Transition as a Therapeutic Strategy for Colorectal Cancer” (J Med Chem, 2019)
≈ marks a conversion by molar mass, not a printed value. Calls of active or inactive are those of the source.

Tests used:
[1] = biological target: T1, DNA topoisomerase 2-alpha (Homo sapiens, UniProt P11388); experiment: Inhibition of human topoisomerase 2alpha mediated decatenation at 30 uM using kDNA as susbtrate preincubated for 20 mins followed by substrate and ATP addition and measured after 1 hr by ethidium bromide staining based gel electrophoresis method relative to control
Method in brief: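 Human TOP2A (3 U) preincubated 20 min at 37 °C with compound at 30 μM in 1.2% DMSO. Reaction started with 2 mM ATP and 35 ng kDNA and run 1 h at 37 °C. Products resolved on 0.8% agarose in TBE with 0.2 μg/mL ethidium bromide; decatenated bands compared with vehicle.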

[2] = Aqueous solubility of compound in PBS at 1 mg after 18 hrs by UV based analysis; assay type: physicochemical
Method in brief: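 Undissolved material removed by centrifugation at 5,000g for 45 min. UV absorption compared with a fully saturated 1-propanol solution; solubility derived by linear regression.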

[3] = biological target: T1, DNA topoisomerase 2-alpha; experiment: Inhibition of topoisomerase 2alpha dependent TCF transcription in human SW620 organoids transduced with TOPflash luminescent reporter after 72 hrs by luciferase based TOPFlash reporter gene assay
Method in brief: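 SW620 cells stably carrying pCDH-TOPflash-luc grown as organoids: 5,000 cells per U-bottom well in phenol red-free RPMI with 5% FBS and 2% Matrigel, 72 h. Inhibitor then applied 72 h. One-Glo luciferase and CellTiter-Glo 3D added 1:1. Luciferase signal normalised to viability, then to DMSO controls.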

[4] = Tmax in CD-1 mouse at 50 mg/kg, ip by LC-MS/MS analysis; assay type: ADME, organism-based; details: in vivo
Method in brief: (§1)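 Female CD-1 mice, single IP injection at 50 mg/kg in 100% DMSO. Sampling from 0.25 to 24 h, three mice per time point (21 per compound). Heparinised blood was spun to plasma, mixed 1:1 with acidified acetonitrile (0.1% formic acid or 0.1% TFA depending on compound), centrifuged, then measured by LC-MS/MS.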

[5] = Drug metabolism in CD-1 mouse active microsomes assessed as CYP450-mediated oxidative phase 1 metabolite formation measured within 30 mins by LC-MS/MS analysis; assay type: ADME; details: 0.5 h
SW-620 [6] = experiment: Cytotoxicity against human SW620 organoids assessed as cell death with loss of membrane integrity after 72 hrs by CellTox Green assay; assay type: functional, cell-based; details: SW-620, 72 h
Method in brief: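 SW620 tumor organoids exposed 72 h to inhibitor over 0–40 μM together with CellTox Green Express (0.5X). Whole-well mean fluorescence imaged (ex 488, em 500–550 nm). Normalised to lysis buffer as 0% viability and 0.4% DMSO as 100% viability.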

[7] = Half life of terminal disposition phase in CD-1 mouse at 50 mg/kg, ip by LC-MS/MS analysis; assay type: ADME, organism-based; details: in vivo, read-out: t1/2lambda (converted); method in brief: as §1
[8] = Cmax in CD-1 mouse at 50 mg/kg, ip by LC-MS/MS analysis; assay type: ADME, organism-based; parameters: dose 50 mg/kg, route intraperitoneal; details: in vivo; method in brief: as §1
[9] = Metabolic stability in CD-1 mouse inactive microsomes incubated for 1 hr by LC-MS/MS analysis; assay type: ADME, Microsome
SW-620 [10] = experiment: Antiinvasive activity in human SW620 organoids transduced with NucLight-Red virus assessed as inhibition of cell invasion at 10 uM incubated for 72 hrs and measured after 72 hrs by matrigel based fluorescence analysis; assay type: functional
Method in brief: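 NucLight-Red-labelled SW620 organoids treated 72 h at 10 μM in 0.1% DMSO, then dissociated. 5,000 live cells per well seeded in 50% Matrigel in the upper chamber of a migration plate, 0.5% FBS above and 20% FBS below. Invading cells tracked by bottom-side fluorescence over days, six replicates per condition.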

[11] = Drug metabolism in CD-1 mouse active microsomes assessed as metabolite formation at rate of first-order kinetics by LC-MS/MS analysis; assay type: ADME, Microsome
[12] = AUC(0 to t) in CD-1 mouse at 50 mg/kg, ip by LC-MS/MS analysis; assay type: ADME, organism-based; details: in vivo; method in brief: as §1
Mus musculus = experiment: Apparent volume of drug distribution in CD-1 mouse at 50 mg/kg, ip by LC-MS/MS analysis; assay type: ADME, organism-based; details: in vivo; method in brief: as §1
[13] = Clearance in CD-1 mouse at 50 mg/kg, ip by LC-MS/MS analysis; assay type: ADME, organism-based; details: in vivo; method in brief: as §1
SW-620 [14] = experiment: Anticlonogenic activity against human SW620 cells assessed as loss of cancer stem cell stemness by measuring inhibition of colony formation at 10 uM incubated for 24 hrs followed by replating and measured after 7 days by clonogenic assay; assay type: functional, cell-based
[15] = Half life in CD-1 mouse microsomes measured up to 1 hr by LC-MS analysis; assay type: ADME, Microsome
Method in brief: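 Female CD-1 mouse liver microsomes (0.5 mg/mL), substrate 1 μg/mL and 1.5 mM NADPH in 0.1 M phosphate buffer pH 7.4 at 37 °C. Samples taken from 0 to 60 min and quenched with an equal volume of acetonitrile. Parent compound remaining measured by LC-MS/MS without internal standard.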

[16] = biological target: T1, DNA topoisomerase 2-alpha; experiment: Inhibition of human topoisomerase 2alpha mediated decatenation using kDNA as susbtrate preincubated for 20 mins followed by substrate and ATP addition and measured after 1 hr by ethidium bromide staining based gel electrophoresis method
Method in brief: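 IC50 from decatenation gels: TOP2A at 4 U per reaction, compound as 2-fold serial dilutions from 58.6 nM to 30 μM, 20 min preincubation. Then 2 mM ATP plus 35 ng kDNA for 1 h at 37 °C. Gels were 0.8% agarose with ethidium bromide, with decatenated and catenated DNA marker lanes.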

SW-620 [17] = experiment: Induction of apoptosis in human SW620 organoids assessed as increase in cleaved caspase 3/7 level at 40 uM after 72 hrs by caspase-glo 3/7 luminescence assay relative to control; assay type: functional
Method in brief: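 SW620 cells, 2,000 per well in 384-well ultra-low attachment plates with 2% Matrigel, grown 72 h into organoids, then dosed 72 h. Caspase-Glo 3/7 reagent added 1:1 and shaken 30 min; luminescence read. Staurosporine served as positive control and 0.4% DMSO as negative control.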

[18] = biological target: T1, DNA topoisomerase 2-alpha; experiment: Inhibition of topoisomerase 2alpha in human SW620 organoids transfected with EcadPro-RFP reporter assessed as reversion of epithelial-mesenchymal transition by measuring increase in E-cadherin expression up to 40 uM after 72 hrs by Hoechst 33342 staining based mCherryRFP reporter gene assay
Method in brief: (§2)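 SW620 cells stably carrying VimPro-GFP or EcadPro-mCherry (puromycin selected) grown as organoids and dosed 72 h. Stained with 16 μM Hoechst 33342 for 1 h and imaged as 15 z-layers, 26.5 μm apart. Nuclei segmented and GFP- or mCherry-positive cells counted above background thresholds. Percent positive cells normalised to DMSO.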

[19] = biological target: T1, DNA topoisomerase 2-alpha; experiment: Inhibition of topoisomerase 2alpha in human SW620 organoids transfected with VimPro-GFP reporter assessed as reversion of epithelial-mesenchymal transition by measuring reduction in vimentin expression up to 40 uM after 72 hrs by Hoechst 33342 staining based GFP reporter gene assay; method in brief: as §2
SW-620 [20] = experiment: Induction of early stage cell death in human SW620 organoids transfected with EcadPro-RFP reporter assessed as loss of RFP reporter activity at 40 uM at after 72 hrs by Hoechst 33342 staining based mCherryRFP reporter gene assay; details: sw-620, 72 h
SW-620 [21] = experiment: Cytotoxicity against human SW620 organoids assessed as growth inhibition at 10 uM after 72 hrs by brightfield imaging of organoid volume

T1 sequence (P11388 whole entry): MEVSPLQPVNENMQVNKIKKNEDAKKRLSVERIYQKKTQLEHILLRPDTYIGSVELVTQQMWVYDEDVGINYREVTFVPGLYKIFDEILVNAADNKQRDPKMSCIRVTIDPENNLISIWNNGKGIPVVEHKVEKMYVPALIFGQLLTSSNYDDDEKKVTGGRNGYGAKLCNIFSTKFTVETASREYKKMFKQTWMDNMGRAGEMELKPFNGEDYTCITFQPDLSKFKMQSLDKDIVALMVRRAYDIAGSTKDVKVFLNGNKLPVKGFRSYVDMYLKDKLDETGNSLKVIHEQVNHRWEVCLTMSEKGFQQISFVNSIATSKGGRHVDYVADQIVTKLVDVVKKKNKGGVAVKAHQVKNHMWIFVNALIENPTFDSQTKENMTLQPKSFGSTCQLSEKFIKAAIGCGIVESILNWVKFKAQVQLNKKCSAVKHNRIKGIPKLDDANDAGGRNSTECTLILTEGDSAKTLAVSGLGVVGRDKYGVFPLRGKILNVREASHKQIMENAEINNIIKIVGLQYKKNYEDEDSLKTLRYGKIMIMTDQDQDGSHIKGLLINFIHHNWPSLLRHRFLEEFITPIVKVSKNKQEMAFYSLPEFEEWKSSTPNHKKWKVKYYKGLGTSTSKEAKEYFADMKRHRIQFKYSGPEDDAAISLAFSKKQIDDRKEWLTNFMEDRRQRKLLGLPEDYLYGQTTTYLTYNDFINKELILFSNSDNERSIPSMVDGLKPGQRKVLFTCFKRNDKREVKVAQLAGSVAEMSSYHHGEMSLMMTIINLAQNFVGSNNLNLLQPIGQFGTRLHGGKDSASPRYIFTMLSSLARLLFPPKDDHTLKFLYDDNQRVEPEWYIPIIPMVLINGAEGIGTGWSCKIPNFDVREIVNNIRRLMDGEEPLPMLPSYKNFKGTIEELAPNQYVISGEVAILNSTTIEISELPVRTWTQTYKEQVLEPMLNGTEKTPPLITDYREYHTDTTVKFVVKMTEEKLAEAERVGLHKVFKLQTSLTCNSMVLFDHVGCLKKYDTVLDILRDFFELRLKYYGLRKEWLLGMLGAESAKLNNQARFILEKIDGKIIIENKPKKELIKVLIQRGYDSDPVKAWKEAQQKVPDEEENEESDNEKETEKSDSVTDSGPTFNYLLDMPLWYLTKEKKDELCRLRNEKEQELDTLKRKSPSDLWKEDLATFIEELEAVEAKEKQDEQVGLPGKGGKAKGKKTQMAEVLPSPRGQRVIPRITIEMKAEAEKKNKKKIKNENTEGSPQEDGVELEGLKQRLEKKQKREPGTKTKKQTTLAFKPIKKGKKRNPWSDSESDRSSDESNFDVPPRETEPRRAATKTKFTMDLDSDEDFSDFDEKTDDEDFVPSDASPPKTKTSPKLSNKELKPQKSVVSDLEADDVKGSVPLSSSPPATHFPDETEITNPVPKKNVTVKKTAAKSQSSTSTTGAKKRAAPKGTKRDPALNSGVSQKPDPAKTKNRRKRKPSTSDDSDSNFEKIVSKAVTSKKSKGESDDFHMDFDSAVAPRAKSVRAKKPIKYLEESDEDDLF

CC(=O)Nc1ccc2c(-c3cc(Cl)ccc3O)ccnc2c1O
inhibition [1]: 0%

CC(=O)Nc1ccc2c(-c3cncnc3)ccnc2c1O
inhibition [1]: 0%

CC(=O)Nc1ccc2c(-c3cc4ccccc4o3)ccnc2c1O
solubility thermodynamic at 18 h [2]: 28 µg/mL (≈ 88 µM)
IC50 [3]: 1 µM
Tmax [4]: 15 min
Drug metabolism [5]: Metabolite_Notdetected
EC50 (SW-620 [6]): > 30 µM
half-life [7]: 266 min
Cmax [8]: 707 ng/mL
Stability [9]: Stable
inhibition (SW-620 [10]): Active
Drug metabolism [11]: Metabolite_Detected
AUC(0-t) [12]: 2840 ng·h/mL
Vz (Mus musculus): 108.9 L/kg
CL/F [13]: 283 mL/min/kg
inhibition [1]: 100%
inhibition (SW-620 [14]): Active
t1/2 [15]: > 60 min

COc1c(NC(C)=O)ccc2c(-c3cc(F)ccc3O)ccnc12
inhibition [1]: 0%

CC(=O)Nc1ccc2c(-c3ccoc3)ccnc2c1O
IC50 [3]: 1.7 µM
EC50 (SW-620 [6]): > 30 µM
inhibition (SW-620 [10]): Active
inhibition [1]: 86%
inhibition (SW-620 [14]): Active

CC(=O)Nc1ccccc1-c1ccnc2c(O)c(NC(C)=O)ccc12
inhibition [1]: 1%

CC(=O)Nc1ccccc1-c1ccnc2c(O)c(NC(=O)CCN3CCOCC3)ccc12
inhibition [1]: 1%

CC(=O)Nc1ccc2c(-c3ccco3)ccnc2c1O
inhibition [1]: 0%

CC(=O)Nc1ccc2c(-c3cccc(O)c3)ccnc2c1O
inhibition [1]: 0%

O=C(CCN1CCOCC1)Nc1ccc2c(-c3cc4ccccc4o3)ccnc2c1O
solubility thermodynamic at 18 h [2]: 1160 µg/mL (≈ 2780 µM)
IC50 [3]: 2.5 µM
Tmax [4]: 15 min
Drug metabolism [5]: Metabolite_Notdetected
EC50 (SW-620 [6]): 17.4 µM
half-life [7]: 358 min
Cmax [8]: 6830 ng/mL
Stability [9]: Stable
inhibition (SW-620 [10]): Active
Drug metabolism [11]: Metabolite_Detected
AUC(0-t) [12]: 12900 ng·h/mL
Vz (Mus musculus): 32 L/kg
CL/F [13]: 61.8 mL/min/kg
inhibition [1]: 83%
inhibition (SW-620 [14]): Active
t1/2 [15]: 14 min

CC(=O)Nc1ccc2c(-c3cccc(F)c3)ccnc2c1O
inhibition [1]: 100%

CC(=O)Nc1ccc2c(-c3cccs3)ccnc2c1O
IC50 [3]: 5 µM
EC50 (SW-620 [6]): > 30 µM
inhibition [1]: 100%

CC(C)(C)C(=O)Nc1ccc2c(-c3ccccc3)ccnc2c1O
IC50 [16]: 1.3 µM
IC50 [3]: 4.7 µM
EC50 (SW-620 [6]): > 30 µM
inhibition (SW-620 [10]): Active
inhibition [1]: 97%
inhibition (SW-620 [14]): Active

O=C(CN1CCOCC1)Nc1ccc2c(-c3cc4ccccc4o3)ccnc2c1O
solubility thermodynamic at 18 h [2]: 45 µg/mL (≈ 112 µM)
fold change (FC) (SW-620 [17]): 3
IC50 [3]: 1.1 µM
Tmax [4]: 15 min
Drug metabolism [5]: Metabolite_Notdetected
EC50 (SW-620 [6]): 22 µM
half-life [7]: 350 min
Cmax [8]: 1980 ng/mL
Stability [9]: Stable
inhibition [18]: Active
inhibition [19]: Active
Drug metabolism [11]: Metabolite_Detected
AUC(0-t) [12]: 5890 ng·h/mL
Vz (Mus musculus): 69.3 L/kg
CL/F [13]: 137 mL/min/kg
Activity (SW-620 [20]): Active
growth inhibition (GI) (SW-620 [21]): Active
inhibition [1]: 100%
t1/2 [15]: 30.18 min

O=C(CN1CCOCC1)Nc1ccc2c(-c3cc(F)ccc3O)ccnc2c1O
inhibition [1]: 4%

CC(=O)Nc1ccc2c(-c3cccc(C(F)(F)F)c3)ccnc2c1O
IC50 [16]: 3.4 µM
Drug metabolism [5]: Metabolite_Notdetected
Stability [9]: Stable
Drug metabolism [11]: Metabolite_Detected
inhibition [1]: 97%

CC(=O)Nc1ccc2c(-c3cc(C(F)(F)F)ccc3O)ccnc2c1O
inhibition [1]: 100%

COc1c(NC(C)=O)cc(OC)c2c(-c3ccccc3NC(=O)c3ccccc3)ccnc12
inhibition [1]: 0%

CC(=O)Nc1ccc(-c2ccnc3c(O)c(NC(C)=O)ccc23)cc1
IC50 [16]: 1.9 µM
IC50 [3]: 2 µM
Drug metabolism [5]: Metabolite_Notdetected
EC50 (SW-620 [6]): > 30 µM
Stability [9]: Stable
inhibition (SW-620 [10]): Active
Drug metabolism [11]: Metabolite_Detected
inhibition [1]: 97%
inhibition (SW-620 [14]): Active

CC(=O)Nc1ccc2c(-c3cc4ccccc4s3)ccnc2c1O
inhibition [1]: 0%

CC(=O)Nc1ccc2c(-c3ccc(C(F)(F)F)cc3)ccnc2c1O
inhibition [1]: 97%

CC(=O)Nc1ccc2c(-c3ccc(F)cc3)ccnc2c1O
inhibition [1]: 1%

CC(=O)Nc1cccc(-c2ccnc3c(O)c(NC(C)=O)ccc23)c1
inhibition [1]: 3%

COc1ccc(F)cc1-c1ccnc2c(OC)c(NC(C)=O)ccc12
inhibition [1]: 0%

CC(C)(C)C(=O)Nc1ccc2c(-c3cc(F)ccc3O)ccnc2c1O
inhibition [1]: 0%
